# Experimental data taken from PubChem BioAssay AID1040 (The Scripps Research Institute Molecular Screening Center, 2008).
# Among all 200,000 compounds or so, about 2,000 (1%) were called active. Many of the other results were omitted from the sample, so actives are more common in it than they were. Unmarked numbers belong to inactive results.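 Rule for the calls: active = inhibition above the campaign mean inhibition of all tested compounds plus 3 SD (cut at about 20% in these data); inactive = the rest.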
# Target: Neuropeptide Y receptor type 1 (Homo sapiens) (UniProt P25929)
# Sequence (P25929 whole entry, looked up): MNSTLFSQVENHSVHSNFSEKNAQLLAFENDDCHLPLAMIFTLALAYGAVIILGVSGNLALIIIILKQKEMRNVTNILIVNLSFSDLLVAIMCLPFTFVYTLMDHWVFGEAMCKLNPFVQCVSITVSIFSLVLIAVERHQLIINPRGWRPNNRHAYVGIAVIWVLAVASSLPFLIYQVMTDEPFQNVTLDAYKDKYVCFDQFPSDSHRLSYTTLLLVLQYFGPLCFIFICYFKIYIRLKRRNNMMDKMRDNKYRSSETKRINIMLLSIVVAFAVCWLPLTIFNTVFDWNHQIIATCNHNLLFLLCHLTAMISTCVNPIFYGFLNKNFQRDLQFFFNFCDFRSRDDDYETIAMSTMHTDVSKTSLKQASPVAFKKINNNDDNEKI
# Assay: blockers of human neuropeptide Y Y1 receptor – cell-based, primary screen (AID 1040);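 note: 0% = DMSO wells given NPY plus isoproterenol and 100% = isoproterenol alone without NPY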
# Details: HEK293-CNG Y1 cells, membrane potential fluorescence; at 3.6 µM; stronger effect = higher value; NPY at EC95, then isoproterenol
# How it was run: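 Assay system: HEK293 cells with Y1 receptor plus CNG channel | Probe or stimulus: NPY (25 nM), isoproterenol (1 µM), Ro 20-1724 (25 µM) | Timing: Compound incubation 1 h at room temperature, readout 45 min post-stimulation | Measured by: Membrane-potential fluorescent dye readout | Benchmarks: High control isoproterenol alone, low control NPY with isoproterenol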
row,Structure (SMILES),inhibition
1,Cc1ccccc1NC(=O)Cn1c(=O)n(CC2CCCO2)c(=O)c2ccccc21 (stereo not drawn),0.4%
2,CCCCC(=O)Nc1nc(C)c(-c2csc(Nc3ccc(Cl)cc3)n2)s1,4.16%
3,COc1ccccc1N1CCN(C(=O)CN(Cc2ccc(Cl)cc2)S(C)(=O)=O)CC1,20.4% (active)
4,COCCn1c(-c2ccc(OC)c(OC)c2)nc2ccccc21,1.65%
5,CC[C@H](C)[C@@H](C(=O)N1CCNCC1)n1cc([C@@H](N)Cc2ccc(O)cc2)nn1,4.22%
6,Cc1ccc(NC(=O)C(=O)NCC2CCN(C(=O)c3cccc([N+](=O)[O-])c3)CC2)cc1,-1.84%
7,Cc1ccc(S(=O)(=O)NC(C(=O)N2CCOCCOCCOCCOCC2)c2ccccc2)cc1 (stereo not drawn),5.72%
8,Nc1nc(SCC(=O)NNc2c(Cl)cc(Cl)cc2Cl)n[nH]1,8.35%
9,C/C(=N/O)c1ccc(N2C(=O)C3C4C=CC(C3C2=O)C2C3C(=O)N(c5ccc(/C(C)=N/O)cc5)C(=O)C3C42)cc1 (stereo not drawn),20.7% (active)
10,O=C(c1ccccc1)c1ccc(OCC(O)CN2CCCC2)cc1 (stereo not drawn),20.8% (active)
11,CCCN(CC(=O)Nc1ccc(C(N)=O)cc1)CC(=O)Nc1ccccc1C,-0.18%
12,Fc1ccc(-c2nnc(CSc3nnc(-c4ccc5c(c4)OCO5)o3)o2)cc1,29.9% (active)
13,COc1cc(OC)cc(-c2nnc(SCC(=O)Nc3ccc(C(=O)O)cc3)s2)c1,-5.61%
14,COc1ccc(-n2nc3c(c2NC(=O)c2ccc(N4C(=O)CCC4=O)cc2)CSC3)cc1,2.78%
15,CC1COc2ccccc2N1C(=O)c1cccnc1Cl (stereo not drawn),1.41%
16,Cc1ccc2nc(-c3ccccn3)cc(C(=O)Nc3ccc4c(c3)OCO4)c2c1,31.6% (active)
17,Cc1ccc(C(=O)NC(=S)Nc2ccc(N3CCOCC3)cc2)cc1,-3.91%
18,O=C(O)/C(=C/c1cccnc1)NC(=O)c1ccccc1,-1.58%
19,CC(C)Oc1ccccc1C(=O)NC(CO)C(=O)O (stereo not drawn),-2.02%
20,Cc1cccc(C(=O)Nc2ccccc2N2CCN(c3ccc(F)cc3)CC2)c1,6.05%
21,COc1ccc(CS(=O)/C(Cl)=C(/Cl)C(=O)Nc2ccc(OC)nc2)cc1 (stereo not drawn),11.2%

row,Structure (SMILES),inhibition
1,O=C(NCCc1ccc2c(c1)OCCO2)c1cc2ccccc2o1,21.4% (active)
2,Cc1ccc(-c2cc(C(=O)N3CCc4ccccc4C3)no2)cc1,28.6% (active)
3,CCCC(=O)Nc1ccc(Cl)c(NC(=O)c2ccc(Br)o2)c1,-1.88%
4,CCCCCCn1c(CN2CCCCC2)nc2c1c(=O)n(C)c(=O)n2C,11.1%
5,CN(C)c1ccc(C(CNC(=O)c2ccc(F)cc2)c2c[nH]c3ccccc23)cc1 (stereo not drawn),-7.11%
6,COc1cc(OC)nc(S(C)(=O)=O)n1,-1.87%
7,COc1ccccc1C(=O)Nc1ccc(NC(=O)c2ccco2)c(C)c1,2.31%
8,CC1(C)C2CC=C(/C=N/NC(=O)C3CC3)C1C2 (stereo not drawn),4.14%
9,COC(=O)c1ccc(/C=N/OCC(=O)Nc2cc(F)ccc2F)cc1,11.1%
10,CN1CCN(c2ccc(NC(=O)c3ccc4c(c3)OCCO4)cc2Cl)CC1,12%
11,c1ccc(-c2ccccc2OCCN2CCCCC2)cc1,22.3% (active)
12,CC(C)C(=O)Nc1oc(-c2ccccc2)cc1C#N,3.99%
13,O=C(O)c1ccc(/C=N/NC(=S)NCc2ccccc2)cc1,4.72%
14,C=CCn1c(CNC(=O)c2ccco2)nnc1SCC(=O)c1ccc(OC)cc1,0.4%
15,Cc1ccc(COc2ccc(/C=N/NC(=O)CN3CCCCC3)cc2)cc1,16.6%
16,Cc1cc(C)cc(C(=O)NC(=S)Nc2ccc3[nH]c(=O)[nH]c3c2)c1,6.81%
17,O=C1C2N=NN(CC(=O)N3N=C(c4cccc5ccccc45)CC3c3ccccc3)C2C(=O)N1c1ccccc1 (stereo not drawn),6.21%
18,CCC[C@@H]1C[C@@]1(CCC)[C@@H](NC(=O)c1ccccc1)c1ccc(C(=O)OC)cc1,6.57%
19,COCCNc1nc2nonc2nc1N1CCCC1c1nccs1 (stereo not drawn),0.14%
20,C/C(=N\NC(=S)NCc1ccccc1)C1CCCCC1,3.71%
21,O=c1c2ccccc2c(-c2ccc(F)cc2)nn1-c1ccc(C(F)(F)F)cc1,21.4% (active)

row,Structure (SMILES),inhibition
1,CCc1nc(Nc2ccc3nccnc3c2)c2oc3ccccc3c2n1,-0.08%
2,Cc1ccc(Cl)cc1N1CCN(C(=O)c2cccc3c(=O)c(C)c(-c4ccccc4)oc23)CC1,4.2%
3,Fc1ccccc1Cn1cnc(NC(=S)NCCc2ccccc2)n1,0.55%
4,O=C1c2cccnc2C(Nc2ccc(S(=O)(=O)N3CCCCCC3)cc2)N1Cc1ccccc1 (stereo not drawn),30.7% (active)
5,COC(=O)c1ccc(COC(=O)c2c(C)nn(Cc3ccccc3Cl)c2Cl)o1,22.2% (active)
6,COc1ccc(-c2nn(-c3ccccc3)cc2CN2CCCO2)c(F)c1,3.17%
7,O=C(CN1C(=O)NC2(CCCCCC2)C1=O)NC1CC1,0.75%
8,CCOc1cccc(OCCCOc2cccc3cccnc23)c1,1.99%
9,Cc1cccc(NC(=S)Nc2ccc(Cl)c(Cl)c2)c1,1.7%
10,CC1(C)C=C2[C@H]3CC[C@@H]4[C@@]5(C)CCC(=O)C(C)(C)[C@@H]5CC[C@@]4(C)[C@]3(C)CC[C@@]2(C(=O)O)CC1,2.69%
11,COC(=O)C1=C(Nc2ccc(C)cc2)C=C(C)C(C(=O)OC)C1c1ccc(F)cc1 (stereo not drawn),32.6% (active)
12,CC(=O)N1CCN(CC(=O)Nc2ccc(SC(F)F)cc2)CC1,4.16%
13,COc1ccc(C(CC(=O)O)NC(=O)Cc2ccccc2)cc1 (stereo not drawn),-4.05%
14,O=C(O)CCc1nc2cc(Cl)ccc2n(Cc2ccccc2)c1=O,5.7%
15,Cc1cccc(C)c1OCC(O)CN1CCCCC1 (stereo not drawn),6.39%
16,O=C(Nc1ccccc1Cl)c1ccc2nsnc2c1,0.69%
17,O=C1NC(=Nc2ccc(Cl)cc2)SC1Cc1cccc(Cl)c1Cl (stereo not drawn),-1.29%
18,C/C=C/c1ccc(OCC(O)CN2CCCCCCC2)c(OC)c1 (stereo not drawn),16.4%
19,COc1ccc(OC)c(NC(=O)CSc2nc(N)c(-c3ccccc3)c(=O)[nH]2)c1,30.3% (active)
20,OCCC1CN(Cc2cnc(-c3ccccc3)s2)CCN1CCc1ccccc1 (stereo not drawn),-0.62%
21,CC1(C)OC(=O)C(=CNC(CO)C(=O)O)C(=O)O1 (stereo not drawn),0.88%
